Source: ChEMBL document CHEMBL4513216, “Probing the Open Global Health Chemical Diversity Library for Multistage-Active Starting Points for Next-Generation Antimalarials” (ACS Infect Dis, 2020)

Test: Toxicity liver stage against HepG2, at 10uM
Assay type: cell-based
Design: test concentration 10 uM, cell line HepG2-A16-CD81EGFP
Conditions: human, HepG2-A16-CD81EGFP cells; read-out: INHIBITION
In short: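 Uninfected HepG2-A16-CD81EGFP cells, 3 × 10^3 per well, 1536-well, plated on prespotted compound at 10 μM final, parasite-free screening media added to match infected plates; puromycin 10 μM positive, DMSO 0.5% negative; run in parallel with 48 h PbLuc assay at 37 °C, 5% CO2; viability by CellTiter-Glo luminescence, normalized to controls.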

Going from O=S1(=O)C[C@@H]2[C@H](C1)N(Cc1ccoc1)CCN2Cc1ccncc1 to c1cc(COC[C@]23COC[C@H]2CN(Cc2ccncc2)C3)ccn1, the cytotoxicity at 10 µM falls from -0.452% to -63.5%.

Going from Cc1nc(N)ncc1C(=O)N1CCCC(CCc2ccccc2F)C1 (stereo not given) to Cn1cnnc1C1CCN(C(=O)CCCOc2ccccc2F)CC1, the cytotoxicity at 10 µM falls from -4.96% to -6.26%.

Going from COc1cccc(-c2noc(-c3ccc(NCCCO)nc3)n2)c1OC to CCOc1ncccc1NC(=O)NCC(O)c1ccc(OC)cc1 (stereo not given), the cytotoxicity at 10 µM falls from -1.5% to -16.6%.

Compared with O=C(c1ccc(S(=O)(=O)NCC(F)F)cc1)N1CC[C@H]2CNC[C@H]21, O=C(c1ccc(F)cc1)N1C[C@@H]2CCN(c3cccnc3)C[C@@H]2C1 is lower in cytotoxicity at 10 µM: -14% for the first, -78.4% for the second.

Going from CCCc1cc(CNC(=O)Cc2cc(C)no2)on1 to CC(C)c1cc(COCCC(=O)O)no1, the cytotoxicity at 10 µM falls from -1.04% to -6.5%.

First: CN(C)c1ccc(CC(=O)N2C[C@H](C3CC3)[C@@H](N)C2)cc1
Second: CCc1ccc(O)c(C(=O)NC2CCN(S(=O)(=O)CC)CC2)c1
The cytotoxicity at 10 µM of the first is lower: -3.97% for the first, 7.37% for the second.

Going from COc1ccc(OCc2cc(C(=O)N3C[C@@H](C)O[C@@H](C)C3)n[nH]2)c(Cl)c1 to Cc1cccc(C(=O)N2CCC(c3n[nH]c(C4CC4)n3)CC2)c1, the cytotoxicity at 10 µM falls from -4.28% to -15.3%.

First: Nc1cc(C(=O)NCC2CCN(Cc3cccc(O)c3)C2)ccn1 (stereo not given)
Second: Cc1ccnc(N2CCN(Cc3ccccc3)CC(O)C2)c1 (stereo not given)
The cytotoxicity at 10 µM of the first is lower: -8.69% for the first, -1.88% for the second.

First: O=C(CN1CCCCC1=O)N1CCC2(CC1)[C@H](O)C[C@@H]2O
Second: O=C(CC1CCCC1)N1CC[C@H]2[C@H]1CCN2c1nncs1
The cytotoxicity at 10 µM of the first is higher: -1.74% for the first, -3.43% for the second.

Going from O=C(NCCc1cnccn1)C1(N2CCCCC2)Cc2ccccc2C1 to O=C1N(c2cccnc2)CCC12CCCN(Cc1ccco1)C2 (stereo not given), the cytotoxicity at 10 µM rises from -7.82% to -5.79%.

First: Cc1cc(C)c2c(N3CCN(C(=O)N(C)C)CC3)ncnc2n1
Second: Cc1cc2c(=O)n3c(nc2s1)CCN(Cc1cnc(C(C)C)nc1)CC3
The cytotoxicity at 10 µM of the first is lower: -1.18% for the first, 10.5% for the second.

Going from COCCN1CCC(c2nc3c([nH]2)CCCNC3=O)CC1 to COCCCN(C)C1CCCN(Cc2noc(C3CC3)n2)C1 (stereo not given), the cytotoxicity at 10 µM falls from 0.583% to -15.4%.

Compared with CN(Cc1cccnc1)C[C@H]1CC[C@@H](Cc2ccc3c(cnn3C)c2)O1, Cc1ccc(CN2CCN(Cc3ccc(N(C)C)nc3)CC2=O)cc1C is lower in cytotoxicity at 10 µM: 5.15% for the first, -2.43% for the second.

First: O=C(c1cnc(Cc2c(Cl)cccc2Cl)nc1O)N1CCNCC1
Second: CCOc1ccccc1OC1CCN(C(=O)c2cnns2)CC1
The cytotoxicity at 10 µM of the first is higher: -3.01% for the first, -3.14% for the second.

First: COCC(=O)N1CCC(C(=O)N(C)C(C)c2ccon2)CC1 (stereo not given)
Second: NC(=O)C1CCN(C(=O)NCc2ccccc2-n2cccn2)CC1
The cytotoxicity at 10 µM of the first is higher: 1.28% for the first, -11.1% for the second.

Compared with CC(C)NC(=O)c1nc(Cn2c(C(F)(F)F)nc3ccccc32)no1, CCn1nc2c(cc1=O)CN(Cc1nc(-c3ccccn3)no1)CC2 is lower in cytotoxicity at 10 µM: 20.7% for the first, -5.13% for the second.

Going from COCCn1ccnc1CN(Cc1ccccn1)CC(C)C to Fc1ccc(CN2C[C@@H](OCc3ccccn3)[C@H]3COC[C@H]32)cc1, the cytotoxicity at 10 µM falls from 4.96% to -98.9%.

First: Cc1cccc(C)c1OC1CN(Cc2cnn(C)c2)C1
Second: COc1ccc(CN2CCC3(CC2)CCN(c2cnn(C)c2)C3=O)cc1
The cytotoxicity at 10 µM of the first is higher: 7.97% for the first, -85.6% for the second.

Going from CCN(CCO)C(=O)C1CCC(=O)N(CCc2cccc(F)c2)C1 (stereo not given) to COc1ccc(CC(=O)N2CCCC2Cn2cccn2)cc1F (stereo not given), the cytotoxicity at 10 µM rises from -4.15% to -0.587%.

First: CN1CCCN(C[C@H]2C[C@H](CO)CN(Cc3cccnc3N)C2)CC1
Second: CCc1nnsc1C(=O)N1CCCN(Cc2nccn2C)CC1
The cytotoxicity at 10 µM of the first is lower: -10.7% for the first, -4.26% for the second.

First: CCN1CCN(C(=O)c2ccc(=O)n(C)c2)c2ccccc21
Second: CN1C(=O)C2(CCN(C(=O)c3ccccc3)CC2)c2cccc(F)c21
The cytotoxicity at 10 µM of the first is lower: -1.64% for the first, 4.74% for the second.

First: CN(CC1COc2ccccc2O1)C(=O)CCn1cncn1 (stereo not given)
Second: CN(Cc1ccc2c(c1)OCO2)C(=O)Cn1cccnc1=O
The cytotoxicity at 10 µM of the first is lower: -7.36% for the first, -3.96% for the second.

Compared with COc1ccc(COCC(O)CN2CCC(c3ccn[nH]3)CC2)cc1 (stereo not given), O=C(Cc1cccs1)N1C[C@@H]2COC[C@]2(COCc2cccnc2)C1 is lower in cytotoxicity at 10 µM: -0.975% for the first, -2.8% for the second.

Compared with Cc1nnc2n1CCN(CCOc1cccc(C#N)c1)C2, CC(C)NC(=O)Nc1ccc(CNCc2cccc(C#N)c2)cc1 is higher in cytotoxicity at 10 µM: -7.88% for the first, -7.15% for the second.

Going from CCn1cnnc1CNC(=O)c1ccc(Cl)cc1I to CCn1ncc2c1C(COC)N(C(=O)c1ccsc1)CC2 (stereo not given), the cytotoxicity at 10 µM falls from -6.31% to -101%.

Going from Cc1cc(C)n(CC(=O)N2CCC(NS(=O)(=O)c3ccccc3)CC2)n1 to Cc1ccc(C(=O)CN(C2=NCCCCC2)c2ccccc2)cc1, the cytotoxicity at 10 µM rises from 4.59% to 17.7%.

First: CCn1nnc2c1C(COCCN(C)C)CN(S(C)(=O)=O)C2 (stereo not given)
Second: O=S(=O)(C1CC1)N1C[C@H]2CCC[C@@]2(COCc2ccccn2)C1
The cytotoxicity at 10 µM of the first is lower: -2.69% for the first, 10.6% for the second.

In the case of Cc1c(-c2cccs2)nn2c(=O)c3c([nH]c12)CN(C(=O)C1CC1)C3, the cytotoxicity at 10 µM was -4.02%.
